From ChEMBL document CHEMBL1142419, “Antimycobacterial activities of novel 2-(sub)-3-fluoro/nitro-5,12-dihydro-5-oxobenzothiazolo[3,2-a]quinoline-6-carboxylic acid” (Bioorg Med Chem, 2008)
≈ marks a conversion by molar mass, not a printed value.

How the values were obtained:
[1] = test system: Mycobacterium tuberculosis; experiment: Antimycobacterial activity against Mycobacterium tuberculosis ATCC 35801 infected in CD1 mouse assessed as bacterial load in lung at 50 mg/kg, ip after 10 days; type: functional; conditions: route intraperitoneal
Summary of the method: (§1)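 Six-week-old female CD-1 mice, six per group, infected intravenously via caudal vein with ~10⁷ viable M. tuberculosis ATCC 35801. Intraperitoneal dosing began 10 days after inoculation and ran 10 days. On day 35 post-infection, spleens and right lungs were removed and homogenized. Serial 10-fold dilutions were plated on 7H10 agar (37 °C, ambient air, 4 weeks). Log CFU compared against vehicle-treated controls.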

[2] = test system: Mycobacterium tuberculosis; experiment: Antimycobacterial activity against Mycobacterium tuberculosis ATCC 35801 infected in CD1 mouse assessed as bacterial load in spleen at 50 mg/kg, ip after 10 days; type: functional; conditions: route intraperitoneal; summary of the method: as §1
[3] = Inhibition of Mycobacterium smegmatis DNA gyrase supercoiling activity; set-up: species or system Mycolicibacterium smegmatis
Mus musculus [4] = experiment: Phototoxicity in Swiss albino mouse assessed as ear thickness at 140 mg/kg, po after 4 hrs of irradiation; type: organism-based; set-up: dose 140 mg/kg, route oral; conditions: in vivo
Summary of the method: (§2)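 Female Swiss albino mice (about 2 months, 20–25 g), fasted at least 18 h, received a single oral gavage of 140 mg/kg. Groups: six per group; lomefloxacin HCl 140 mg/kg; vehicle 0.5% aqueous sodium carboxymethylcellulose at 10 ml/kg. Mice were UV-irradiated for 4 h (about 18 J/cm²). Both ears were scored for erythema, edema and ear thickness (left/right averaged) pre-dose, at end of irradiation, and at about 24, 48, 72 and 96 h. Ear thickness change from baseline was tested by Student's t-tests.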

Mus musculus [5] = experiment: Phototoxicity in Swiss albino mouse assessed as ear thickness at 140 mg/kg, po after 24 hrs of irradiation; type: organism-based; set-up: dose 140 mg/kg, route oral; conditions: in vivo; summary of the method: as §2
Mus musculus [6] = experiment: Phototoxicity in Swiss albino mouse assessed as ear thickness at 140 mg/kg, po after 48 hrs of irradiation; type: organism-based; set-up: dose 140 mg/kg, route oral; conditions: in vivo; summary of the method: as §2
Mus musculus [7] = experiment: Phototoxicity in Swiss albino mouse assessed as ear thickness at 140 mg/kg, po after 72 hrs of irradiation; type: organism-based; set-up: dose 140 mg/kg, route oral; conditions: in vivo; summary of the method: as §2
Mus musculus [8] = experiment: Phototoxicity in Swiss albino mouse assessed as ear thickness at 140 mg/kg, po after 96 hrs of irradiation; type: organism-based; set-up: dose 140 mg/kg, route oral; conditions: in vivo; summary of the method: as §2
Mus musculus [9] = experiment: Phototoxicity in Swiss albino mouse assessed as erythema incidence at 140 mg/kg, po after 24 hrs of irradiation; type: organism-based; set-up: dose 140 mg/kg, route oral; conditions: in vivo; summary of the method: as §2
Mus musculus [10] = experiment: (§3) Phototoxicity in Swiss albino mouse assessed as erythema incidence at 140 mg/kg, po after 48 hrs of irradiation; type: organism-based; set-up: dose 140 mg/kg, route oral; conditions: in vivo; summary of the method: as §2
Mus musculus [11] = experiment: as §3; type: organism-based; set-up: dose 140 mg/kg, route oral; conditions: in vivo; summary of the method: as §2; remark: listed apart in the source
Mus musculus [12] = experiment: Phototoxicity in Swiss albino mouse assessed as erythema incidence at 140 mg/kg, po after 96 hrs of irradiation; type: organism-based; set-up: dose 140 mg/kg, route oral; conditions: in vivo; summary of the method: as §2
[13] = test system: Mycobacterium tuberculosis; experiment: Antimycobacterial activity against Mycobacterium tuberculosis H37Rv by agar dilution method; type: functional
Summary of the method: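 MIC by agar dilution on Middlebrook 7H11 agar supplemented with OADC, following an NCCLS-like procedure, run in duplicate. The MDR-TB clinical isolate was resistant to isoniazid, rifampicin, ethambutol and ofloxacin.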

[14] = test system: Mycolicibacterium smegmatis; experiment: Antimycobacterial activity against Mycobacterium smegmatis MC2 by agar dilution method; type: functional
Summary of the method: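 Agar dilution on Middlebrook 7H11 agar supplemented with OADC, following an NCCLS-like procedure; MIC determined in duplicate against M. smegmatis ATCC 14468 (MC²).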

Vero = experiment: Cytotoxicity against african green monkey Vero cells after 72 hrs by MTT assay; type: cell-based; conditions: Chlorocebus sabaeus
Summary of the method: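 Vero mammalian cells were exposed to compounds for 72 h, with testing at 62.5 µg/ml. Viability was read as cellular conversion of MTT to formazan (non-radioactive cell proliferation kit), and IC50 was reported.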

[15] = Selectivity index, ratio of IC50 for african green monkey Vero cells to MIC for Mycobacterium tuberculosis H37Rv; type: functional
Summary of the method: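 Vero cells were exposed for 72 h, with viability read by MTT conversion to formazan to give the IC50. The MIC against H37Rv was by duplicate agar dilution on OADC-supplemented Middlebrook 7H11 agar. Index = Vero IC50 / MIC.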

SMILES: CCN(CC)C(=O)C1CCCN(c2cc3c(cc2F)c(=O)c(C(=O)O)c2sc4ccccc4n23)C1 (stereo unspecified)
- Log10 cfu [1]: 5.21
- Log10 cfu [2]: 5.9
- IC50 [3]: 40 µg/mL (≈ 80.7 µM)
- Activity (Mus musculus [4]): 0.29 mm
- Activity (Mus musculus [5]): 0.29 mm
- Activity (Mus musculus [6]): 0.29 mm
- Activity (Mus musculus [7]): 0.3 mm
- Activity (Mus musculus [8]): 0.28 mm
- Activity (Mus musculus [9]): Non-toxic
- Activity (Mus musculus [10]): Non-toxic
- Activity (Mus musculus [11]): Non-toxic
- Activity (Mus musculus [12]): Non-toxic
- MIC [13]: 0.18 µM (≈ 0.0892 µg/mL)
- MIC [14]: 3.15 µM (≈ 1.56 µg/mL)
- IC50 (Vero): 126 µM
- Selectivity index [15]: 1576
